In ChEMBL document CHEMBL4813921, “Optimization of WZ4003 as NUAK inhibitors against human colorectal cancer” (Eur J Med Chem, 2021):
The source made the active and inactive calls. No cut-off for these calls is given here.

Tests used:
[1] = tested on: SW480; assay: Antiproliferative activity against human SW480 cells assessed as reduction in cell viability at 10 uM measured after 1 to 5 days by MTT assay relative to control; type: functional, cell-based; settings: time 1-5 day
How it was run: (§1)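 MTT viability read daily over 1–5 days of exposure to 10 μM compound; mean ± SD, n = 3.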

[2] = tested on: HCT-116; assay: Induction of cell cycle arrest in human HCT-116 cells assessed as increase in accumulation at G2/M phase at 10 uM measured after 48 hrs by PI/RNaseA staining based flow cytometry assay; type: functional
[3] = tested on: SW480; assay: Induction of apoptosis in human SW480 cells assessed as viable cells at 10 uM measured after 48 hrs by Annexin V-FITC/PI staining based flow cytometry method (reference value: 93.2%); type: functional; settings: read-out: Activity
[4] = tested on: U2OS; assay: Induction of apoptosis in human U2OS cells assessed as necrotic cells at 10 uM measured after 48 hrs by Annexin V-FITC/PI staining based flow cytometry method (reference value: 0.4%); type: functional
[5] = tested on: U2OS; assay: Antiproliferative activity against human U2OS cells at 2.5 to 10 uM measured after 48 hrs by EdU staining based assay; type: functional, cell-based; settings: dose 2.5-10 µM
How it was run: (§2)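 Cells exposed to a range of compound concentrations for 48 h, then EdU click-chemistry staining with DAPI counterstain. Confocal high-content imaging; DAPI-positive nuclei counted as total and EdU-positive as proliferating.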

[6] = tested on: U2OS; assay: Inhibition of colony formation in human U2OS cells measured after 14 days by crystal violet staining based microcopic analysis; type: functional, cell-based; settings: dose 0.5-2 µM, time 14.0 day
How it was run: (§3)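 Clonogenic assay with 14-day exposure to a range of compound concentrations; colonies stained with crystal violet and imaged by microscopy; compared with untreated cells.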

[7] = tested on: HCT-116; assay: Induction of apoptosis in human HCT-116 cells assessed as viable cells at 10 uM measured after 48 hrs by Annexin V-FITC/PI staining based flow cytometry method (reference value: 95.4%); type: functional; settings: read-out: Activity
[8] = tested on: HCT-116; assay: Antiproliferative activity against human HCT-116 cells assessed as reduction in cell viability at 10 uM measured after 1 to 5 days by MTT assay relative to control; type: functional, cell-based; settings: time 1-5 day; how it was run: as §1
[9] = tested on: SW480; assay: Antitumour activity against human SW480 cells xenografted in Balb/c-nu/nu mouse assessed as reduction in Ki67 expression in tumor at 10 mg/kg, ip administered every 2 days for 18 days by immunohistochemical assay; type: functional, organism-based; settings: time 18.0 day
How it was run: (§4)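 SW480 xenografts in nude mice (n = 6 per group) treated ip every two days for 18 days. Excised tumours sectioned for HE and Ki67 staining, examined at ×400.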

[10] = tested on: HCT-116; assay: Inhibition of colony formation in human HCT-116 cells measured after 14 days by crystal violet staining based microcopic analysis; type: functional, cell-based; settings: dose 0.5-2 µM, time 14.0 day; how it was run: as §3
[11] = tested on: SW480; assay: Antitumour activity against human SW480 cells xenografted in Balb/c-nu/nu mouse assessed as reduction in Ki67 expression in tumor at 20 mg/kg, ip administered every 2 days for 18 days by immunohistochemical assay; type: functional, organism-based; settings: time 18.0 day; how it was run: as §4
[12] = tested on: SW480; assay: Induction of cell cycle arrest in human SW480 cells assessed as reduction in accumulation at G1 phase at 10 uM measured after 48 hrs by PI/RNaseaA staining based flow cytometry assay; type: functional
[13] = Toxicity against BALB/c-nu/nu mouse xenografted with human SW480 cells assessed as morphological changes in lung at 10 to 20 mg/kg, ip administered every 2 days for 18 days by H and E staining based analysis; type: organism-based; settings: in vivo, 432 h, dose 10-20 mg/kg, time 18 day
How it was run: (§5)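 After 18 days of ip dosing every two days in SW480-xenografted nude mice, heart, liver, spleen, lung and kidney harvested, sectioned, HE-stained, examined at ×400.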

[14] = tested on: SW480; assay: Antitumour activity against human SW480 cells xenografted in Balb/c-nu/nu mouse assessed as inhibition of tumour volume at 10 to 20 mg/kg, ip administered every 2 days for 18 days; type: functional, organism-based; settings: dose 10-20 mg/kg, time 18.0 day
How it was run: (§6)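 SW480 xenografts in nude mice, randomized at 100 mm3 tumour volume into four groups of six. Dosed ip at 10 or 20 mg/kg every two days for 18 days, with vehicle group. Tumour volume and body weight recorded every two days; tumours weighed at end; means ± SD (n = 6).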

[15] = tested on: HCT-116; assay: Induction of apoptosis in human HCT-116 cells assessed as late apoptotic cells at 10 uM measured after 48 hrs by Annexin V-FITC/PI staining based flow cytometry method (reference value: 1.6%); type: functional
[16] = tested on: HCT-116; assay: Antiproliferative activity against human HCT-116 cells at 2.5 to 10 uM measured after 48 hrs by EdU staining based assay; type: functional, cell-based; settings: dose 2.5-10 µM; how it was run: as §2
[17] = Toxicity against BALB/c-nu/nu mouse xenografted with human SW480 cells assessed as body weight at 10 to 20 mg/kg, ip administered every 2 days for 18 days; type: organism-based; settings: in vivo, 432 h, dose 10-20 mg/kg, time 18 day; how it was run: as §6
[18] = tested on: U2OS; assay: Induction of ROS generation in human U2OS cells at 10 uM measured after 48 hrs by DCFH-DA staining based flow cytometry method; type: functional, cell-based
How it was run: (§7)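 Cells treated at 10 μM for 48 h, ROS measured by flow cytometry. Fluorescence intensity expressed relative to vehicle-treated controls; mean ± SEM from 3 independent experiments.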

[19] = tested on: U2OS; assay: Induction of apoptosis in human U2OS cells assessed as viable cells at 10 uM measured after 48 hrs by Annexin V-FITC/PI staining based flow cytometry method (reference value: 95.5%); type: functional; settings: read-out: Activity
[20] = tested on: U2OS; assay: Induction of cell cycle arrest in human U2OS cells assessed as reduction in accumulation at S phase at 10 uM measured after 48 hrs by PI/RNaseA staining based flow cytometry assay; type: functional
[21] = tested on: SW480; assay: Inhibition of colony formation in human SW480 cells measured after 14 days by crystal violet staining based microcopic analysis; type: functional, cell-based; settings: dose 0.5-2 µM, time 14.0 day; how it was run: as §3
[22] = tested on: SW480; assay: Induction of cell cycle arrest in human SW480 cells assessed as reduction in accumulation at S phase at 10 uM measured after 48 hrs by PI/RNaseA staining based flow cytometry assay; type: functional
[23] = Toxicity against BALB/c-nu/nu mouse xenografted with human SW480 cells assessed as morphological changes in spleen at 10 to 20 mg/kg, ip administered every 2 days for 18 days by H and E staining based analysis; type: organism-based; settings: in vivo, 432 h, dose 10-20 mg/kg, time 18 day; how it was run: as §5
[24] = tested on: SW480; assay: Induction of apoptosis in human SW480 cells assessed as late apoptotic cells at 10 uM measured after 48 hrs by Annexin V-FITC/PI staining based flow cytometry method (reference value: 2.8%); type: functional
[25] = tested on: SW480; assay: Induction of ROS generation in human SW480 cells at 10 uM measured after 48 hrs by DCFH-DA staining based flow cytometry method; type: functional, cell-based; how it was run: as §7
[26] = tested on: SW480; assay: Induction of apoptosis in human SW480 cells assessed as necrotic cells at 10 uM measured after 48 hrs by Annexin V-FITC/PI staining based flow cytometry method (reference value: 1.4%); type: functional
[27] = tested on: U2OS; assay: Induction of cell cycle arrest in human U2OS cells assessed as increase in accumulation at G2/M phase at 10 uM measured after 48 hrs by PI/RNaseA staining based flow cytometry assay; type: functional
[28] = tested on: SW480; assay: Induction of apoptosis in human SW480 cells assessed as early apoptotic cells at 10 uM measured after 48 hrs by Annexin V-FITC/PI staining based flow cytometry method (reference value: 2.6%); type: functional
[29] = Toxicity against BALB/c-nu/nu mouse xenografted with human SW480 cells assessed as morphological changes in heart at 10 to 20 mg/kg, ip administered every 2 days for 18 days by H and E staining based analysis; type: organism-based; settings: in vivo, 432 h, dose 10-20 mg/kg, time 18 day; how it was run: as §5

SMILES: CCC(=O)Nc1cccc(Oc2nc(Nc3ccc(N4CCN(C)CC4)cc3)ncc2Cl)c1
- Activity [1]: Active
- Activity [2]: Active
- viability at 10 µM [3]: 69.8%
- Activity [4]: 0.6%
- Activity [5]: Active
- inhibition [6]: Dose-Dependent Effect
- viability at 10 µM [7]: 46%
- Activity [8]: Active
- Activity [9]: Active
- inhibition [10]: Dose-Dependent Effect
- Activity [11]: Active
- Activity [12]: Active
- Activity [13]: Non-Toxic
- Activity [14]: Active
- Activity [15]: 10%
- Activity [16]: Active
- Activity [17]: Non-Toxic
- Activity [18]: Active
- viability at 10 µM [19]: 81.6%
- Activity [20]: Active
- inhibition [21]: Dose-Dependent Effect
- Activity [22]: Active
- Activity [23]: Non-Toxic
- Activity [24]: 10.8%
- Activity [25]: Active
- Activity [26]: 3.3%
- Activity [27]: Active
- Activity [28]: 16.2%
- Activity [29]: Non-Toxic
